# Laboratory results reported in article PMC8451875 (British Journal of Clinical Pharmacology, 2021).
# Assays:
# [1] = healthy participants administered GSK3640254; cited from earlier work
# HIV‐1 subtypes = conditions: no cross-resistance to currently approved antiretroviral treatments; cited from earlier work
# [2] = Phase I 2-way drug interaction study, safety and tolerability; format: in vivo, healthy adults; conditions: for overall drug interaction, tolerability and safety finding: administered alone or in combination, healthy adults
# Procedure, shortened: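 Open-label, fixed-sequence study in healthy men and women aged 18–55 years with BMI 18.5–31.0 kg/m2. Each drug was given alone and in combination, with a moderate-fat meal 30 min before dosing. Adverse events were monitored along with clinical laboratory values, vital signs, electrocardiography and physical examination, and summarised descriptively.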
# [3] = Phase I 2-way drug interaction study, steady-state plasma pharmacokinetics; format: in vivo, healthy adults
# Procedure, shortened: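 After an overnight fast of ≥8 h and a moderate-fat meal 30 min before dosing, each drug was given once daily in fixed sequence. Plasma was sampled predose daily, then postdose on the final dosing day at 1–24 h, extended to 72 h or 96 h. Noncompartmental ln-transformed AUC0-t, Cmax and Ct were fitted by linear mixed model (period fixed, participant random) for GMR and 90% CI. t1/2 was descriptive.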
# [4] = dolutegravir 50 mg + GSK3640254 200 mg QD, after Day 7 dose, n = 16
smiles,measurement,setting,value
C=C(C)[C@@H]1CC[C@]2(NCCN3CCS(=O)(=O)CC3)CC[C@]3(C)[C@H](CC[C@@H]4[C@@]5(C)CC=C(C6=CC[C@@](CF)(C(=O)O)CC6)C(C)(C)[C@@H]5CC[C@]43C)[C@@H]12 [GSK3640254],most commonly reported adverse event,[1],headaches
same,inhibition across HIV‐1 subtypes,HIV‐1 subtypes,demonstrated inhibition
same,contact dermatitis at the electrocardiographic electrode site,[2]; 16 participants per treatment,1 event
same,"overall drug interaction, tolerability and safety finding",[2],not associated with drug–drug interactions or major tolerability or safety findings
same,"GSK3640254 t1/2, geometric mean (SD Ln)",[3]; [4],23.42 (1.16) h
same,AUC,"[3]; human, plasma, 200 mg",26700 ng·h/mL
same,Cmax,"[3]; human, plasma, 200 mg",1680 ng/mL
same,Tmax,"[3]; human, plasma, 200 mg",5 h
same,concentration at 24 h,"[3]; human, plasma, 200 mg",860 ng/mL
"C[C@@H]1CCO[C@H]2Cn3cc(C(=O)NCc4ccc(F)cc4F)c(=O)c(O)c3C(=O)N12 [dolutegravir, reference compound]","overall drug interaction, tolerability and safety finding",[2],not associated with drug–drug interactions or major tolerability or safety findings
same,"dolutegravir Tmax (median [min, max])","[3]; dolutegravir 50 mg + GSK3640254 200 mg QD, Day 7, n = 16","3.0 (1.0, 4.5) h"
same,"dolutegravir t1/2, geometric mean (SD Ln)",[3]; [4],14.69 (1.13) h
same,"dolutegravir Cmax, geometric mean (SD Ln)","[3]; dolutegravir 50 mg QD alone, Day 5, steady state, moderate-fat meal, plasma, n = 16",4.96 (1.18) μg/mL
same,"dolutegravir t1/2, geometric mean (SD Ln)","[3]; dolutegravir 50 mg QD alone, after Day 5 dose, n = 16",14.49 (1.13) h
same,concentration at 24 h,"[3]; human, plasma, 50 mg",1370 ng/mL
